Source: ChEMBL document CHEMBL1122425, “Synthesis and some pharmacological properties of [4-threonine,7-sarcosine]oxytocin, a peptide with high oxytocic potency, and of [4-threonine,7-N-methylalanine]oxytocin” (1983)

Experiments:
[1] = species on record: Rattus norvegicus; experiment: In vitro for uterotonic activity in the absence of Mg2+ ion by Munsick method; type: functional
[2] = species on record: Rattus norvegicus; experiment: In vitro for uterotonic activity in the presence of Mg2+ ion by Munsick method; type: functional
Method in brief: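 Isolated uterus bath contains 0.5 mM Mg2+.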

[3] = system: Rattus norvegicus; experiment: Evaluation of antidiuretic activity against ethanol-anesthetized rats; type: functional, Urine
Method in brief: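 Rats water-loaded before assay, under ethanol anesthesia.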

[4] = species on record: Rattus norvegicus; experiment: Evaluation of milk ejecting activity; type: functional
[5] = species on record: Rattus norvegicus; experiment: Evaluation of vasopressor activity; type: functional
[6] = Ratio of Oxytocin to Antidiuretic activity; type: functional, Urine
[7] = Ratio of Oxytocin to Pressor activity; type: functional

| SMILES | Activity [1] [U mg-1] | Activity [2] [U mg-1] | Activity [3] [U mg-1] | Activity [4] [U mg-1] | Activity [5] [U mg-1] | Ratio [6] | Ratio [7] |
| --- | --- | --- | --- | --- | --- | --- | --- |
| CC[C@H](C)[C@@H]1NC(=O)[C@H](Cc2ccc(O)cc2)NC(=O)[C@@H](N)CSSC[C@@H](C(=O)N(C)[C@@H](C)C(=O)N[C@@H](CC(C)C)C(=O)NCC(N)=O)NC(=O)[C@H](CC(N)=O)NC(=O)[C@H](CCC(N)=O)NC1=O | 62 | 184 | 0.12 | 402 | <0.35 | 516 |  |
| CC[C@H](C)[C@@H]1NC(=O)[C@@H](Cc2ccc(O)cc2)NC(=O)[C@H](N)CSSC[C@@H](C(=O)N2CCC[C@@H]2C(=O)N[C@@H](CC(C)C)C(=O)NCC(N)=O)NC(=O)[C@H](CC(N)=O)NC(=O)[C@@H]([C@H](C)O)NC1=O |  |  |  |  |  |  | 2150 |
| CC[C@H](C)[C@@H]1NC(=O)[C@H](Cc2ccc(O)cc2)NC(=O)[C@@H](N)CSSC[C@@H](C(=O)N2CCC[C@H]2C(=O)N[C@@H](CC(C)C)C(=O)NCC(N)=O)NC(=O)[C@H](CC(N)=O)NC(=O)[C@H](CCC(N)=O)NC1=O [OXYTOCIN] | 520 | 486 | 4 | 474 |  |  | 120 |
| CC[C@H](C)[C@@H]1NC(=O)[C@@H](Cc2ccc(O)cc2)NC(=O)[C@H](N)CSSC[C@@H](C(=O)N(C)[C@H](C)C(=O)N[C@@H](CC(C)C)C(=O)NCC(N)=O)NC(=O)[C@H](CC(N)=O)NC(=O)[C@@H](CCC(N)=O)NC1=O |  |  |  |  |  |  | > 177 |
| CC[C@H](C)[C@@H]1NC(=O)[C@@H](Cc2ccc(O)cc2)NC(=O)[C@H](N)CSSC[C@@H](C(=O)N(C)[C@H](C)C(=O)N[C@@H](CC(C)C)C(=O)NCC(N)=O)NC(=O)[C@H](CC(N)=O)NC(=O)[C@@H]([C@H](C)O)NC1=O |  |  |  |  |  |  | > 192 |
| CC[C@H](C)[C@@H]1NC(=O)[C@@H](Cc2ccc(O)cc2)NC(=O)[C@H](N)CSSC[C@@H](C(=O)N(C)CC(=O)N[C@@H](CC(C)C)C(=O)NCC(N)=O)NC(=O)[C@H](CC(N)=O)NC(=O)[C@@H]([C@H](C)O)NC1=O |  |  |  |  |  |  | > 2350 |
| CC[C@H](C)[C@@H]1NC(=O)[C@H](Cc2ccc(O)cc2)NC(=O)[C@@H](N)CSSC[C@@H](C(=O)N(C)CC(=O)N[C@@H](CC(C)C)C(=O)NCC(N)=O)NC(=O)[C@H](CC(N)=O)NC(=O)[C@H]([C@@H](C)O)NC1=O | 1173 | 1561 | 0.037 | 731 | <0.5 | 31700 |  |
| CC[C@H](C)[C@@H]1NC(=O)[C@H](Cc2ccc(O)cc2)NC(=O)[C@@H](N)CSSC[C@@H](C(=O)N(C)[C@@H](C)C(=O)N[C@@H](CC(C)C)C(=O)NCC(N)=O)NC(=O)[C@H](CC(N)=O)NC(=O)[C@H]([C@@H](C)O)NC1=O | 115 | 219 | 0.047 | 243 | <0.6 | 2450 |  |
| CC[C@H](C)[C@@H]1NC(=O)[C@H](Cc2ccc(O)cc2)NC(=O)[C@@H](N)CSSC[C@@H](C(=O)N2CCC[C@H]2C(=O)N[C@@H](CC(C)C)C(=O)NCC(N)=O)NC(=O)[C@H](CC(N)=O)NC(=O)[C@H]([C@@H](C)O)NC1=O | 923 | 719 | 1.8 | 543 | 0.43 | 510 |  |
| CC[C@H](C)[C@@H]1NC(=O)[C@H](Cc2ccc(O)cc2)NC(=O)[C@@H](N)CSSC[C@@H](C(=O)N(C)CC(=O)N[C@@H](CC(C)C)C(=O)NCC(N)=O)NC(=O)[C@H](CC(N)=O)NC(=O)[C@H](CCC(N)=O)NC1=O | 459 | 609 | 0.18 | 564 | <0.35 | 2550 |  |
| CC[C@H](C)[C@@H]1NC(=O)[C@@H](Cc2ccc(O)cc2)NC(=O)[C@H](N)CSSC[C@@H](C(=O)N(C)CC(=O)N[C@@H](CC(C)C)C(=O)NCC(N)=O)NC(=O)[C@H](CC(N)=O)NC(=O)[C@@H](CCC(N)=O)NC1=O |  |  |  |  |  |  | > 1310 |
